Measurements: ChEMBL document CHEMBL1641520, “Design, synthesis, and biological evaluation of novel water-soluble N-mustards as potential anticancer agents” (Bioorg Med Chem, 2011)
Calls of active or inactive are those of the source. The calls are words filed in the database; no cut-off is given here.

How the values were obtained:
CCRF-CEM [1] = assay: Cytotoxicity against human CCRF-CEM cells after 72 hrs by XTT assay; format: functional, cell-based
In short: (§1)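 CCRF-CEM leukemia cells and their taxol- or vinblastine-resistant sublines given compound for 72 h. XTT read-out: after phenazine methosulfate–XTT, 6 h at 37 °C, absorbance at 450 and 630 nm. IC50 from median-effect analysis of dose-effect data at six or seven concentrations.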

CCRF-CEM [2] = assay: Cytotoxicity against taxol-resistant human CCRF-CEM cells after 72 hrs by XTT assay; format: functional, cell-based; in short: as §1
CCRF-CEM [3] = assay: Cytotoxicity against vinblastine-resistant human CCRF-CEM cells after 72 hrs by XTT assay; format: functional, cell-based; in short: as §1
CCRF-CEM [4] = assay: Selectivity ratio of IC50 for taxol-resistant human CCRF-CEM cells to IC50 for human CCRF-CEM cells; format: functional
CCRF-CEM [5] = assay: Selectivity ratio of IC50 for vinblastine-resistant human CCRF-CEM cells to IC50 for human CCRF-CEM cells; format: functional
[6] = Cytotoxicity against human H1299 cells after 72 hrs by alamar blue assay; format: functional, cell-based; details: NCI-H1299, 72 h
In short: (§2)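 H1299, PC3, CL1-0, CL1-5 and MCF-7 cells exposed to compound for 72 h. Alamar blue added, then 6 h at 37 °C; absorbance at 570 and 600 nm. IC50 from median-effect analysis of dose-effect data at six or seven concentrations.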

[7] = Cytotoxicity against human CL1-5 cells after 72 hrs by alamar blue assay; format: functional, cell-based; details: CL1-5, 72 h; in short: as §2
PC-3 [8] = assay: Cytotoxicity against human PC3 cells after 72 hrs by alamar blue assay; format: functional, cell-based; details: PC-3, 72 h; in short: as §2
HCT-116 [9] = assay: Cytotoxicity against human HCT116 cells after 72 hrs by SRB assay; format: functional, cell-based; details: HCT-116, 72 h
In short: (§3)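 MX-1 breast and HCT-116 colon carcinoma cells exposed to compound for 72 h; growth measured by sulforhodamine B assay. IC50 from median-effect analysis of dose-effect data at six or seven concentrations.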

MX1 [10] = assay: Cytotoxicity against human MX1 cells after 72 hrs by SRB assay; format: functional, cell-based; details: MX1, 72 h; in short: as §3
MCF7 = assay: Cytotoxicity against human MCF7 cells after 72 hrs by alamar blue assay; format: functional, cell-based; details: MCF7, 72 h; in short: as §2
MX1 [11] = assay: Anticancer activity against human MX1 cells xenografted in athymic mouse assessed as complete tumor remission at 30 mg/kg, iv Q2D for 5 days measured after 70 days of tumor implantation; format: functional, organism-based; design: dose 30 mg/kg
In short: (§4)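 Athymic nu/nu nude mice (male, ≥6 weeks, 20–24 g) carrying human tumor xenografts; dosing iv via tail vein, Q2D, in vehicle of DMSO/Tween 80/saline (50:40:160 µL). Dose level is the maximal tolerated dose determined beforehand. Tumor volume by caliper (length × width × height or width). Body weight taken as total minus tumor weight (1 mm³ = 1 mg). n = 4–5 mice.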

PC-3 [12] = assay: Anticancer activity against human PC3 cells xenografted in athymic mouse assessed as tumor suppression at 30 mg/kg, iv Q2D for 4 days; format: functional; details: PC-3, 96 h; in short: as §4
PC-3 [13] = assay: Anticancer activity against human PC3 cells xenografted in athymic mouse assessed as tumor suppression at 40 mg/kg, iv Q2D for 3 days; format: functional; details: PC-3, 72 h; in short: as §4
HCT-116 [14] = assay: Anticancer activity against human HCT116 cells xenografted in athymic mouse assessed as tumor suppression at 30 mg/kg, iv Q2D for 5 days; format: functional; details: HCT-116, 120 h; in short: as §4
U-87MG ATCC = assay: Anticancer activity against human U87MG cells xenografted in athymic mouse assessed as tumor suppression at 30 mg/kg, iv Q2D for 6 days; format: functional, organism-based; design: dose 30 mg/kg; in short: as §4
Nucleic Acid = assay: Binding affinity to Escherichia coli plasmid EGFP-N1 DNA at 1 to 10 uM after 22 hrs by alkaline agarose gel shift assay; format: nucleic-acid assay
In short: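 Purified pEGFP-N1 plasmid DNA (1500 ng) incubated with compound (1–20 µM) in 3 mM NaCl/1 mM sodium phosphate pH 7.4/1 mM EDTA for 2 h at 37 °C. Linearized with BamHI, ethanol-precipitated, denatured in 0.5 N NaOH-10 mM EDTA. Run on 0.8% alkaline agarose gel at 4 °C, 18 V for 22 h. Ethidium bromide stain; cross-linked double-stranded DNA scored against single-stranded DNA.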

[15] = Cell cycle arrest in human H1299 cells assessed as accumulation at sub-G1 phase at 2.5 uM after 24 hrs by propidium iodide staining-based flow cytometry; format: functional; details: NCI-H1299
In short: (§5)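 H1299 non-small cell lung carcinoma cells exposed to compound for 24 h. Attached cells trypsinized, PBS-washed, fixed in ice-cold 70% ethanol for 30 min. Stained with 4 µg/ml propidium iodide in PBS with 1% Triton X-100 and 0.1 mg/ml RNase A. Analyzed by flow cytometry; phase percentages taken from DNA histograms.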

[16] = Cell cycle arrest in human H1299 cells assessed as accumulation at sub-G1 phase at 5 uM after 24 hrs by propidium iodide staining-based flow cytometry; format: functional; details: NCI-H1299; in short: as §5
[17] = Cell cycle arrest in human H1299 cells assessed as accumulation at sub-G1 phase at 10 uM after 24 hrs by propidium iodide staining-based flow cytometry; format: functional; details: NCI-H1299; in short: as §5
[18] = Cell cycle arrest in human H1299 cells assessed as accumulation at G1 phase at 2.5 uM after 24 hrs by propidium iodide staining-based flow cytometry; format: functional; details: NCI-H1299; in short: as §5
[19] = Cell cycle arrest in human H1299 cells assessed as accumulation at G1 phase at 5 uM after 24 hrs by propidium iodide staining-based flow cytometry; format: functional; details: NCI-H1299; in short: as §5
[20] = Cell cycle arrest in human H1299 cells assessed as accumulation at G1 phase at 10 uM after 24 hrs by propidium iodide staining-based flow cytometry; format: functional; details: NCI-H1299; in short: as §5
[21] = Cell cycle arrest in human H1299 cells assessed as accumulation at S phase at 2.5 uM after 24 hrs by propidium iodide staining-based flow cytometry; format: functional; details: NCI-H1299; in short: as §5
[22] = Cell cycle arrest in human H1299 cells assessed as accumulation at S phase at 5 uM after 24 hrs by propidium iodide staining-based flow cytometry; format: functional; details: NCI-H1299; in short: as §5
[23] = Cell cycle arrest in human H1299 cells assessed as accumulation at S phase at 10 uM after 24 hrs by propidium iodide staining-based flow cytometry; format: functional; details: NCI-H1299; in short: as §5
[24] = Cell cycle arrest in human H1299 cells assessed as accumulation at G2/M phase at 2.5 uM after 24 hrs by propidium iodide staining-based flow cytometry; format: functional; details: NCI-H1299; in short: as §5
[25] = Cell cycle arrest in human H1299 cells assessed as accumulation at G2/M phase at 5 uM after 24 hrs by propidium iodide staining-based flow cytometry; format: functional; details: NCI-H1299; in short: as §5
[26] = Cell cycle arrest in human H1299 cells assessed as accumulation at G2/M phase at 10 uM after 24 hrs by propidium iodide staining-based flow cytometry; format: functional; details: NCI-H1299; in short: as §5
[27] = Mean residence time in Sprague-Dawley rat at 1 mg/kg, iv by LC-MS/MS analysis; format: ADME, organism-based; design: dose 1 mg/kg, route intravenous; details: in vivo
[28] = Steady state clearance in Sprague-Dawley rat at 1 mg/kg, iv up to 24 hrs by LC-MS/MS analysis; format: ADME, organism-based; design: dose 1 mg/kg, route intravenous; details: in vivo, read-out: CLss
[29] = Cytotoxicity against human CL1-0 cells after 72 hrs by alamar blue assay; format: functional, cell-based; details: CL1-0, 72 h; in short: as §2

## CN(C)CCNC(=O)c1cccc(NC(=O)Nc2ccc(N(CCCl)CCCl)cc2)c1.Cl
CCRF-CEM [1]
  IC50: 130 nM
CCRF-CEM [2]
  IC50: 1220 nM
CCRF-CEM [3]
  IC50: 800 nM
CCRF-CEM [4]
  Ratio IC50: 9.4
CCRF-CEM [5]
  Ratio IC50: 6.2
[6]
  IC50: 10400 nM
[7]
  IC50: 6080 nM
PC-3 [8]
  IC50: 1880 nM
HCT-116 [9]
  IC50: 690 nM
MX1 [10]
  IC50: 570 nM
MCF7
  IC50: 630 nM
MX1 [11]
  inhibition: Active
PC-3 [12]
  inhibition in vivo at 30 mg/kg: > 99%
PC-3 [13]
  inhibition in vivo at 40 mg/kg: > 99%
HCT-116 [14]
  inhibition in vivo at 30 mg/kg: > 95%
U-87MG ATCC
  inhibition: Active
Nucleic Acid
  Activity: Active
[15]
  Activity: 20%
[16]
  Activity: 19.7%
[17]
  Activity: 26%
[18]
  Activity: 2.3%
[19]
  Activity: 10.7%
[20]
  Activity: 6.5%
[21]
  Activity: 1.8%
[22]
  Activity: 8.8%
[23]
  Activity: 5.2%
[24]
  Activity: 55.9%
[25]
  Activity: 60.8%
[26]
  Activity: 62.3%
[27]
  MRT: 6.6 min
[28]
  clearance: 18 mL/min/kg
[29]
  IC50: 14600 nM
